Data set [1] in a line: Half life in Sprague-Dawley rat intestinal homogenate at pH 6.5 by LC/MS analysis. In kind it is ADME, tissue-based, Intestine. The gist of the method: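 Compound stock (1 mg/ml, 400 µL) mixed with 260 µL buffer and 140 µL homogenate, 37 °C. Samples taken over time, quenched with methanol, centrifuged, supernatant analysed by LC-MS (C18, acetonitrile gradient in ammonium acetate pH 5.5). Run separately for each phosphorus diastereomer.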

Data set [2] can be described thus: Half life in phosphate buffer at pH 7.4 at 37 degC assessed as half life by LC/MS analysis. It counts as physicochemical.
Data set [3] can be described thus: Half life in phosphate buffer at pH 6.5 at 37 degC by LC/MS analysis. In kind it is physicochemical.
For another data set, the system named is Human betaherpesvirus 5. As to the kind of experiment: Antiviral activity against HCMV Towne infected in HFF cells incubated for 10 days by plaque reduction assay. It counts as functional, organism-based. Conditions: hff. The gist of the method:
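Towne strain (plaque-purified P0) on HFF cells, about 100 plaques per well. Drug overlay (100 µM down to 0.03 µM), about 10 days incubation, crystal violet staining, microscopic plaques counted. IC50 from regression of % plaque reduction versus no-drug wells. Duplicate; ganciclovir as positive control.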
(In general: Plaque reduction counts the foci of infection that form in a cell layer.)

A further data set deals with HFF. Put plainly: Cytotoxicity against HFF cells after 48 hrs by visual cytotoxicity observation assay. In kind it is cell-based, Homo sapiens. The conditions noted are these: hff.
Data set [4] has as its system Plasma. Put plainly: Drug level in CFW Swiss-Webster mouse plasma assessed as (S)-cHPMPA levels dosed at 10 mg equivalent of (S)-9-[3-hydroxy-2-(phosphonomethoxy)propyl]adenine/kg, po by LC-MS analysis. The conditions noted are these: in vivo. It counts as ADME, organism-based. A digest of the protocol:
(§1)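 CFW Swiss-Webster mice, 4 weeks old, 25 g, fasted 18 h with water. Prodrug given by gavage in water at 10 mg eq (of HPMPA)/kg. Plasma by cardiac puncture at 1, 2, 3, 4 and 8 h, 5 mice per time point, one sample per mouse. Solid-phase extraction, then LC-MS (ESI positive) against internal-standard calibration curves.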

The next data set has as its system Human alphaherpesvirus 1. Put plainly: Antiviral activity against HSV1 KOS infected in HFF cells incubated for 3 days by plaque reduction assay. Conditions: hff. In kind it is functional, organism-based. The gist of the method:
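HFF monolayer plaque reduction, about 100 plaques per well. Drug overlay (100 µM down to 0.03 µM), about 3 days incubation, crystal violet staining, macroscopic plaques counted. IC50 from regression of % plaque reduction relative to no-drug wells. Duplicate; acyclovir run as positive control.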

Data set [5] in a line: Antiviral activity against Cowpox virus Brighton infected in HFF cells incubated for 3 days by plaque reduction assay. It counts as functional, cell-based, Cowpox virus (Brighton Red). The conditions noted are these: hff.
Data set [6] concerns Plasma. As to the kind of experiment: Drug level in CFW Swiss-Webster mouse plasma dosed at 10 mg equivalent of (S)-9-[3-hydroxy-2-(phosphonomethoxy)propyl]adenine/kg, po by LC-MS analysis. It counts as ADME, organism-based. The conditions noted are these: in vivo. The gist of the method: as §1
In the next data set the test system is Vaccinia virus. As to the kind of experiment: Antiviral activity against Vaccinia virus Copenhagen infected in HFF cells incubated for 3 days by plaque reduction assay. The conditions noted are these: hff. It counts as functional, organism-based, Orthopoxvirus vaccinia.

The structures appear in SMILES notation. Bounds are passed on as bounds.

As to `CC(C)(C)NC(=O)[C@H](N)Cc1ccc(O[P@]2(=O)CO[C@@H](Cn3ccc(N)nc3=O)CO2)cc1`, the half-life (as a rule, the time in which the quantity being followed falls by half) in data set [1] was 3.85 h; in data set [2], 1 h; in [3], 3.5 h.

Turning to `CC(C)CNC(=O)[C@@H](N)Cc1ccc(O[P@@]2(=O)CO[C@@H](Cn3cnc4c(N)ncnc43)CO2)cc1`, the half-life in [1] worked out at 12.8 h; in [2] it was 3.85 h; in data set [3], 12.8 h.

As to `CC(C)CNC(=O)[C@@H](N)Cc1ccc(O[P@]2(=O)CO[C@@H](Cn3cnc4c(N)ncnc43)CO2)cc1`, the half-life in data set [1] stood at 1.9 h; in [2], 0.433 h; in data set [3], 2.03 h.

As for `COC(=O)[C@H](Cc1ccc(O[P@@]2(=O)CO[C@@H](Cn3cnc4c(N)ncnc43)CO2)cc1)NC(=O)[C@@H](N)C(C)C`, the half-life in [1] was less than 0.5 h; in [2], 1.1 h; in data set [3] it was 5.77 h.

`COC(=O)[C@H](Cc1ccc(O[P@]2(=O)CO[C@@H](Cn3cnc4c(N)ncnc43)CO2)cc1)NC(=O)[C@@H](N)C(C)C`: the results for the half-life in data set [1], in data set [2] and in [3] were less than 0.5 h, 0.25 h and 1.58 h, respectively.

Consider `CC(C)CNC(=O)[C@@H](N)Cc1ccc(OP2(=O)CO[C@@H](Cn3cnc4c(N)ncnc43)CO2)cc1.Cl` (mixture of isomers; form 2), for which the IC50 (as a rule, the concentration at which inhibition is half-maximal) in the data set with Human betaherpesvirus 5 was 1300 nM; with HFF, 100000 nM; with Human alphaherpesvirus 1, 35000 nM; in data set [5] it was 2000 nM; in the data set on Vaccinia virus it was 1500 nM. For the same compound, the values for the Drug uptake in the data set on Plasma [4] and in the data set on Plasma [6] were 80% and 20%, respectively.

For the origin of these results see ChEMBL document CHEMBL1926544, “Tyrosine-based 1-(S)-[3-hydroxy-2-(phosphonomethoxy)propyl]cytosine and -adenine ((S)-HPMPC and (S)-HPMPA) prodrugs: synthesis, stability, antiviral activity, and in vivo transport studies” (J Med Chem, 2011).
